Published values of several laboratories.
Lines come from different studies, so protocols differ.
Target: Serine/threonine-protein kinase Nek2 (NEK2, Homo sapiens, UniProt P51955)
Residues used in one study (P51955 1-445): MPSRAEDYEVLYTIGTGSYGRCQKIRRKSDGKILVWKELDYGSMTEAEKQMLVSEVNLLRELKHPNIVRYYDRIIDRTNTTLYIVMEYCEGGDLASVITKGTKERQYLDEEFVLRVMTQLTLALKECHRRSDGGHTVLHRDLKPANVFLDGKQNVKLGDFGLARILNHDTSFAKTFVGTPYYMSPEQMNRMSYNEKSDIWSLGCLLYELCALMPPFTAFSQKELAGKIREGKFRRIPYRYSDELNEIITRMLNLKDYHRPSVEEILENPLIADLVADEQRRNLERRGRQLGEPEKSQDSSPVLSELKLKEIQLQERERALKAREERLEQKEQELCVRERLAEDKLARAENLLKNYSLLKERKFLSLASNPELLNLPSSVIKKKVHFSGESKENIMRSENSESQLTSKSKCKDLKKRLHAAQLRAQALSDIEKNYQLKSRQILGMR

SMILES | effect on | mode | technique | tested at | measurement | result
Cc1sc(C(=O)NC2COC2)cc1-n1cc(NC(=O)Nc2c(F)cccc2Cl)cn1 | enzyme activity | inhibitor | – | 10 µM | remaining activity | 88%
FC(F)c1nc2ccccc2n1-c1nc(N2CCOCC2)nc(N2CCOCC2)n1 | enzyme activity | inhibitor | – | 10 µM | remaining activity | 106%
Cn1c2c(c3ccc(Cl)c(Cl)c31)C(C#N)C1(CCOCC1)NC2=O (centres unmarked) | thermal stability | – | DSF | 10 µM | ΔTm | -0.2 °C
Nc1nc(NC2CCCCC2)sc1C(=O)c1ccccc1 | enzyme activity | inhibitor | – | 10 µM | remaining activity | 93%
CN(C(=O)c1ccccc1)c1cc(N(C)c2ccc3c(c2)CCc2ccc(C(=O)NCCN4CCOCC4)cc2C3=O)ccc1F | cell-free assay | – | competition with immobilised ligand | 1 µM | remaining binding | 96%
FC(F)(F)Oc1cccc(-c2cnc3ccc(-c4ccncc4)nn23)c1 | enzyme activity | inhibitor | radiometric | 1 µM | activity vs control | 91%
CC(=O)Nc1c(C(C)=O)c(=O)n(C)c2nc(-c3ccc(Cl)cc3Cl)c(-c3ccc(Cl)cc3)cc12 | cell-free assay | – | competition with immobilised ligand | 1 µM | remaining binding | 100%
Cc1cnc(NC2CCOCC2)nc1-n1cnc(C(=O)NC(CN)c2cc(F)cc(Cl)c2)c1 (centres unmarked) | enzyme activity | inhibitor | radiometric | 1 µM | remaining activity | 36%
CCN(CC)CCNC(=O)c1c(C)[nH]c(/C=C2\C(=O)Nc3ccc(F)cc32)c1C | enzyme activity | inhibitor | – | 10 µM | inhibition | 28%
CN1CC(Oc2cnc(C#N)cc2-c2ccn3nc(NC(=O)C4CC4)cc3c2)C1 | enzyme activity | inhibitor | – | 1 µM | inhibition | 5%
CC(C)c1ccc(NC(=O)c2cccs2)c(-c2nc3ccccc3[nH]c2=O)c1 | enzyme activity | inhibitor | – | 1 µM | activity vs control | 93%
CC(C)(C)c1nc(-c2cccc(NS(=O)(=O)c3c(F)cccc3F)c2F)c(-c2ccnc(N)n2)s1 | enzyme activity | inhibitor | radiometric | 1 µM | remaining activity | 83%
N#CC1(c2ccccn2)CCN(Cc2cc(C(=O)N3CCCC3)c(=O)n3ccccc23)CC1 | cell-free assay | – | competition with immobilised ligand | 1 µM | remaining binding | 95%
Cc1ccc(C(=O)NCc2ccsc2)cc1C#Cc1cn(C(C)C)c2ncnc(N)c12 | enzyme activity | inhibitor | – | 1 µM | activity vs control | 111%
COc1cc(Nc2cnc(C#N)c(O[C@H](C)CN(C)C)n2)ncc1-c1cnn(C)c1 | enzyme activity | inhibitor | radiometric | 1 µM | remaining activity | 58%
CCN1CCC2(CC1)NC(=O)c1c(c3ccc(Cl)c(Cl)c3n1C)C2C#N (racemic) | thermal stability | – | DSF | 10 µM | ΔTm | 0 °C
CNC(=O)c1ccc(Nc2ncc(C(F)(F)F)c(NCc3nccnc3N(C)S(C)(=O)=O)n2)cc1 | cell-free assay | – | competition with immobilised ligand | 0.1 µM | remaining binding | 75%
CCCOc1ccc(OC)c(F)c1C(=O)c1ccc(C(=O)N[C@@H]2CNC[C@H]2NC(=O)c2ccc3[nH]ncc3c2)cc1 | enzyme activity | inhibitor | – | 10 µM | remaining activity | 66%
Cc1ccc(NC(=O)c2ccc(CN3CCN(C)CC3)cc2)cc1Nc1nc(-c2cccnc2)cs1 | cell-free assay | – | – | 0.5 µM | remaining signal | 96.7%

SMILES | effect on | mode | technique | tested at | measurement | result
CNC(=O)c1cc(Oc2ccc(NC(=O)Nc3ccc(Cl)c(C(F)(F)F)c3)cc2)ccn1 | enzyme activity | inhibitor | – | 0.3 µM | inhibition | -1%
CNCc1ccc(-c2cc(-c3nc(-c4ccc(S(=O)(=O)C(C)C)cc4)cnc3N)on2)cc1 | enzyme activity | inhibitor | – | 2 µM | inhibition | 2%
Cn1c2c(Cl)c(Cl)ccc2c2cn[nH]c(=O)c21 | thermal stability | – | DSF | 10 µM | ΔTm | -0.6 °C
CN(c1ccnc(CNc2nc(Nc3ccc4c(c3)CC(=O)N4)ncc2C(F)(F)F)n1)S(C)(=O)=O | cell-free assay | – | competition with immobilised ligand | 1 µM | remaining binding | 83%
Cc1ccc(Nc2nccc(N(C)c3ccc4c(C)n(C)nc4c3)n2)cc1S(N)(=O)=O | enzyme activity | inhibitor | – | 10 µM | inhibition | 91%
Oc1cccc(-c2nc(N3CCOCC3)c3oc4ncccc4c3n2)c1 | enzyme activity | inhibitor | – | 10 µM | remaining activity | 86%
CS(=O)(=O)NCC[C@H](NC(=O)c1cncc2c1cnn2-c1ccc(F)cc1)c1ccnc(S(C)(=O)=O)c1 | cell-free assay | – | competition with immobilised ligand | 1 µM | remaining binding | 97%
COc1cc(/C=C/C(=O)CC(=O)/C=C/c2ccc(O)c(OC)c2)ccc1O | enzyme activity | inhibitor | – | 1 µM | activity vs control | 99%
CNc1cccc2cc(C(=O)Nc3ccc(C(=O)O)cc3)c(=O)[nH]c12 | enzyme activity | inhibitor | – | 10 µM | inhibition | 3.2%
O=C(NS(=O)(=O)c1ccc(NCC2CCOCC2)c([N+](=O)[O-])c1)c1ccc(N2CCN(Cc3ccc(C(F)(F)F)cc3-c3ccc(Cl)cc3)CC2)cc1Oc1cnc2[nH]ccc2c1 | cell-free assay | – | competition with immobilised ligand | 1 µM | remaining binding | 100%
Cn1c2c(Cl)c(Cl)ccc2c2cc(N)[nH]c(=O)c21 | thermal stability | – | DSF | 10 µM | ΔTm | 1.8 °C
COc1cc2ncnc(Nc3ccc(Oc4ccccc4)cc3C)c2cc1OC | enzyme activity | inhibitor | – | 1 µM | inhibition | 1%
Cn1c2c(c3ccc(Cl)c(Cl)c31)C(C#N)C1(CCCC1)NC2=O (centres unmarked) | thermal stability | – | DSF | 10 µM | ΔTm | 0.3 °C
Nc1cnc(N2CCc3cc(S(=O)(=O)Nc4c(F)cc(Cl)cc4F)cc(N4CCCC4=O)c32)nc1 | cell-free assay | – | competition with immobilised ligand | 1 µM | remaining binding | 89%
CSc1nc(C)c(-c2ccnc(Nc3ccc(N4CCOCC4)cc3)c2)[nH]1 | enzyme activity | inhibitor | – | 10 µM | inhibition | 20%
COc1cc2ncnc(Nc3ccc(F)c(Cl)c3)c2cc1OCCCN1CCOCC1 | cell-free assay | – | – | 0.5 µM | remaining signal | 98.4%
CN(C)C1CCN(CC#Cc2nn(C3CCCC3)c3nc(NCc4ccccc4)ncc23)C1 (centres unmarked) | enzyme activity | inhibitor | FRET | 1 µM | inhibition | 4%
Cc1ccc(NC(=O)c2ccc(C)c(C(F)(F)F)c2)cc1C#Cc1nn(C2CCC(O)CC2)c2ncnc(N)c12 (centres unmarked) | cell-free assay | – | – | 10 µM | remaining signal | 117%
Clc1ccc(Nc2nnc(Cc3ccncc3)c3ccccc23)cc1 | cell-free assay | – | – | 0.5 µM | remaining signal | 101%
